From ChEMBL document CHEMBL3994590, “In vitro activity and mode of action of distamycin analogues against African trypanosomes” (Eur J Med Chem, 2017)
Active and inactive are the calls of the source. The rule behind the calls is not given here.

Columns and labels:
Leishmania infantum = experiment: Inhibition of Leishmania infantum recombinant trypanothione synthetase using GSH/spermididine as substrate assessed as residual activity by measuring phosphate release from ATP at 30 uM after 15 mins by Biomol Green reagent based assay relative to control
[1] = test system: Trypanosoma brucei brucei; experiment: Antitrypanosomal activity against Trypanosoma brucei brucei 427 bloodstream forms at 5 uM after 24 hrs by propidium iodide dye based flow cytometry; format: functional; conditions: for inhibition of growth at 5 µM: Trypanosoma brucei, 427, 24 h, read-out: GI
Procedure, shortened: (§1)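 Bloodstream T. b. brucei 427 grown in HMI-9 with 10% FBS, penicillin/streptomycin, 37 °C, 5% CO2. Exponential-phase cells seeded at 5x10^5/mL; compounds added from DMSO stocks, 1% v/v DMSO final. […] Exposure 24 h, then diluted into PBS/1% glucose with 2 µg/mL PI and counted by flow cytometry. Viability given as % of DMSO-treated cell count.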

Trypanosoma cruzi = experiment: Inhibition of Trypanosoma cruzi recombinant trypanothione synthetase using GSH/spermididine as substrate assessed as residual activity by measuring phosphate release from ATP at 30 uM after 15 mins by Biomol Green reagent based assay relative to control
[2] = test system: Trypanosoma brucei brucei; experiment: Inhibition of Trypanosoma brucei brucei recombinant trypanothione synthetase using GSH/spermididine as substrate assessed as residual activity by measuring phosphate release from ATP at 30 uM after 15 mins by Biomol Green reagent based assay relative to control
[3] = Selectivity index, ratio of EC50 for murine macrophage J774 cells to EC50 for Trypanosoma brucei brucei 427 bloodstream forms; format: toxicity; conditions: mouse; read-out: Ratio EC50
[4] = test system: Trypanosoma brucei brucei; experiment: Antitrypanosomal activity against Trypanosoma brucei brucei 427 bloodstream forms after 24 hrs by propidium iodide dye based flow cytometry; format: functional; conditions: Trypanosoma brucei, 427, 24 h; procedure, shortened: as §1
[5] = test system: Trypanosoma brucei brucei; experiment: (§2) Antitrypanosomal activity against Trypanosoma brucei brucei 427 bloodstream forms infected CHO-K1 cells expressing redox biosensor rxYFP assessed as induction of rxYFP oxidation at 1 mM preincubated for 1 hr followed by DTT addition measured after 30 mins by propidium iodide based flow cytometry relative to control; format: functional
Procedure, shortened: (§3)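 CHO-K1 cells expressing rxYFP in DMEM with 10% FCS, given 400 µg/mL zeocin 48 h before the assay. Trypsinized cells seeded at 8x10^5/mL and treated in triplicate for 1 h at 37 °C with 1, 5 or 10 µM test compound, 1 mM menadione, H2O2 or DTT, or 1% DMSO. Some wells then given 1 mM DTT for 30 min. PI-negative cells analysed by flow cytometry (488/530 nm), as % reduction relative to DMSO.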

[6] = test system: Trypanosoma brucei brucei; experiment: Antitrypanosomal activity against Trypanosoma brucei brucei 427 bloodstream forms infected CHO-K1 cells expressing redox biosensor rxYFP assessed as induction of rxYFP oxidation at 1 mM after 1 hr by propidium iodide based flow cytometry relative to control; format: functional; procedure, shortened: as §3
[7] = test system: Trypanosoma brucei brucei; experiment: Antitrypanosomal activity against Trypanosoma brucei brucei 427 bloodstream forms assessed as induction of membrane damage at 310 nM after 1 hr by propidium iodide dye based flow cytometry; format: functional
Procedure, shortened: (§4)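 Bloodstream strain 427 at 5x10^5/mL in triplicate, exposed to 310, 155 or 77.5 nM, 0.001% v/v Triton X-100, 15 µM nifurtimox or 1% v/v DMSO. Incubated 0.5, 1, 2 or 4 h, then diluted into PBS/1% glucose. PI added at 2 µg/mL just before flow cytometry. Result is % PI-positive cells, mean ± SD (n=3), with one-way ANOVA and Dunnett's test against DMSO.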

[8] = test system: Trypanosoma brucei brucei; experiment: (§5) Antitrypanosomal activity against Trypanosoma brucei brucei 427 bloodstream forms infected CHO-K1 cells expressing redox biosensor hGrx-roGFP2 assessed as induction of hGrx-roGFP2 oxidation at 77.5 to 310 nM after 1 hr by flow cytometric method; format: functional
Procedure, shortened: (§6)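 Parasites induced with oxytetracycline for 24 h, then moved to 1x10^6/200 µL without inducer. Treated in triplicate for 1 h at 37 °C with 78–310 nM test compound, 1 mM menadione, 15 µM nifurtimox, 1 mM DTT or 1% DMSO. Half then given 1 mM DTT for 30 min more. PI at 2 µg/mL added; biosensor read at 488/530 nm in PI-negative cells only, as % reduction relative to DMSO.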

[9] = test system: Trypanosoma brucei brucei; experiment: Antitrypanosomal activity against Trypanosoma brucei brucei 427 bloodstream forms assessed as increase in intracellular free iron level at 3.1 uM co-incubated with DFO after 1 hr by PhenGreen SK diacetate reagent based flow cytometry; format: functional, cell-based
Procedure, shortened: (§7)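 Strain 427 at 2x10^6/mL in triplicate with 3.1 µM test compound, with or without 10 or 100 µM deferoxamine or bipyridine; 1% DMSO control. After 40 min at 37 °C/5% CO2, PhenGreen SK diacetate added at 10 µM for 20 min more. Cells diluted in PBS/1% glucose and probe fluorescence (ex 488 nm) read by flow cytometry; mean ± SD (n=3).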

[10] = test system: Trypanosoma brucei brucei; experiment: Antitrypanosomal activity against Trypanosoma brucei brucei 427 bloodstream forms assessed as membrane damage in presence of bipyridine at 0.31 uM after 2 hr by propidium iodide staining-based flow cytometry
[11] = test system: Trypanosoma brucei brucei; experiment: Antitrypanosomal activity against Trypanosoma brucei brucei 427 bloodstream forms assessed as induction of membrane damage at 155 nM after 2 to 4 hrs by propidium iodide dye based flow cytometry; format: functional; procedure, shortened: as §4
[12] = test system: Trypanosoma brucei brucei; experiment: Antitrypanosomal activity against Trypanosoma brucei brucei 427 bloodstream forms assessed as increase in intracellular free iron level at 3.1 uM co-incubated with bipyridine for 1 hr by PhenGreen SK diacetate reagent based flow cytometry
[13] = test system: Trypanosoma brucei brucei; experiment: (§8) Antitrypanosomal activity against Trypanosoma brucei brucei 427 bloodstream forms assessed as induction of membrane damage at 310 nM after 3 hrs by propidium iodide dye based flow cytometry relative to control; format: functional
[14] = test system: Trypanosoma brucei brucei; experiment: as §5, with “preincubated for” for “after”, “hr followed by DTT addition measured after 30 mins” for “hr”; format: functional; procedure, shortened: as §6
[15] = test system: Trypanosoma brucei brucei; experiment: Antitrypanosomal activity against Trypanosoma brucei brucei 427 bloodstream forms assessed as increase in intracellular free iron level at 3.1 uM after 1 hr by PhenGreen SK diacetate reagent based flow cytometry; format: functional; procedure, shortened: as §7
[16] = test system: Trypanosoma brucei brucei; experiment: Antitrypanosomal activity against Trypanosoma brucei brucei 427 bloodstream forms assessed as induction of membrane damage at 310 nM after 2 to 4 hrs by propidium iodide dye based flow cytometry; format: functional; procedure, shortened: as §4
[17] = test system: Trypanosoma brucei brucei; experiment: as §8, with “nM parasite preincubated with 125 to 500 uM DFO for 3 hrs followed by test compound addition measured” for “nM”; format: functional
Procedure, shortened: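 Strain 427 at 1x10^6/mL in triplicate at 37 °C. Arm A: 0.31 µM test compound with 100 µM DFO or bipyridine for 2 h. Arm B: DFO at 125–500 µM for 3 h, then 0.31 µM test compound for a further 3 h. Membrane integrity read by PI staining and flow cytometry; mean ± SD (n=3).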

[18] = test system: Trypanosoma brucei brucei; experiment: as §2, with “10 uM” for “1 mM”; format: functional; procedure, shortened: as §3
[19] = test system: Trypanosoma brucei brucei; experiment: Antitrypanosomal activity against Trypanosoma brucei brucei 427 bloodstream forms assessed as induction of mitochondrial damage at 0.31 uM preincubated for 30 mins followed by addition of Mitotracker red CM-H2XRos further incubated for 30 mins and measured by epifluorescence microscopy; format: functional
Procedure, shortened: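 Strain 427 at 1x10^6/mL treated with 0.31 µM test compound for 30 min. MitoTracker Red CM-H2XRos then added at 250 nM for 30 min more. Cells centrifuged, PBS-washed, fixed in 4% paraformaldehyde for 18 min, mounted with DAPI. Mitochondrial morphology and staining intensity compared with 1% DMSO-treated cells by fluorescence microscopy.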

[20] = test system: Trypanosoma brucei brucei; experiment: Antitrypanosomal activity against Trypanosoma brucei brucei 427 bloodstream forms assessed as induction of membrane damage at 77.5 to 310 nM by propidium iodide dye based flow cytometry; format: functional; conditions: TDE = time-dependent effect; procedure, shortened: as §4
[21] = test system: Trypanosoma brucei brucei; experiment: Antitrypanosomal activity against Trypanosoma brucei brucei 427 bloodstream forms assessed as induction of membrane damage at 310 nM after 2 hrs by propidium iodide dye based flow cytometry relative to control; format: functional; procedure, shortened: as §4
[22] = test system: Trypanosoma brucei brucei; experiment: Antitrypanosomal activity against Trypanosoma brucei brucei 427 bloodstream forms infected CHO-K1 cells expressing redox biosensor rxYFP assessed as induction of rxYFP oxidation at 1 to 10 uM after 1 hr by propidium iodide based flow cytometry relative to control; format: functional; procedure, shortened: as §3
[23] = test system: Trypanosoma brucei brucei; experiment: Antitrypanosomal activity against Trypanosoma brucei brucei 427 bloodstream forms assessed as decrease in parasite levels with discrete lysosomal signal at 0.31 uM preincubated for 30 mins followed by addition of Lysotracker red DND-99 further incubated for 30 mins and measured by epifluorescence microscopy relative to control; format: functional
[24] = test system: Trypanosoma brucei brucei; experiment: Antitrypanosomal activity against Trypanosoma brucei brucei 427 bloodstream forms infected CHO-K1 cells expressing redox biosensor hGrx-roGFP2 assessed as induction of hGrx-roGFP2 oxidation at 1 mM after 1 hr by flow cytometric method; format: functional; procedure, shortened: as §6
[25] = test system: Trypanosoma brucei brucei; experiment: Antitrypanosomal activity against Trypanosoma brucei brucei 427 bloodstream forms infected CHO-K1 cells expressing redox biosensor hGrx-roGFP2 assessed as induction of hGrx-roGFP2 oxidation at 1 mM preincubated for 1 hr followed by DTT addition measured after 30 mins by flow cytometric method; format: functional; procedure, shortened: as §6
[26] = test system: Trypanosoma brucei brucei; experiment: Antitrypanosomal activity against Trypanosoma brucei brucei 427 bloodstream forms at 30 uM after 24 hrs by propidium iodide dye based flow cytometry; format: functional; procedure, shortened: as §1

Activity (Leishmania infantum) [%] | Activity (Trypanosoma cruzi) [%] | Activity [2] [%] | EC50 [4] [µM] | SMILES | selectivity ratio [3] | other results
116 | 112 | 112 |  | CC(C)(C)OC(=O)Nc1nc(C(=O)Nc2nc(C(=O)Nc3nc(C(=O)O)cs3)cs2)cs1 |  | inhibition of growth at 5 µM [1]: 22.7%
99.8 | 96.2 | 100 | 5.5 | CCOC(=O)c1csc(NC(=O)c2csc(NC(=O)c3csc(N)n3)n2)n1 | 19.6 | 
 |  |  |  | OO [HYDROGEN PEROXIDE] |  | Activity [5]: inactive; Activity [6]: 25%
102 | 99 | 108 |  | CC(=O)Nc1nc(C(=O)Nc2nc(C(=O)O)cs2)cs1 |  | inhibition of growth at 5 µM [1]: 20%
106 | 126 | 120 | 0.31 | CCOC(=O)c1csc(NC(=O)c2csc(NC(=O)c3csc(NC(=O)OC(C)(C)C)n3)n2)n1 | 16.5 | Activity [7]: 10%; Activity [8]: 10%; Activity [9]: inactive; Activity [10]: 47%; Activity [11]: Active; Activity [12]: inactive; Activity [13]: 80%; Activity [14]: inactive; Activity [15]: 50%; Activity [16]: 80 - 90%; Activity [17]: 40 - 67%; Activity [18]: inactive; Activity [19]: inactive; Activity [20]: Tde; Activity [21]: 87%; Activity [22]: 10%; fold change (FC) [23]: >3
 |  |  | 15 | CC1CS(=O)(=O)CCN1/N=C/c1ccc([N+](=O)[O-])o1 (stereo not drawn) [NIFURTIMOX] | 10 | 
102 | 104 | 96.6 |  | Cc1nc(C(=O)Nc2nc(C(=O)O)cs2)cs1 |  | inhibition of growth at 5 µM [1]: 8.1%
89.5 | 97.5 | 111 |  | CCOC(=O)c1csc(NC(=O)c2csc(N)n2)n1 |  | inhibition of growth at 5 µM [1]: 25.6%
57.1 |  | 49.4 |  | CNCCNC(=O)CN1C(=O)Cc2c([nH]c3ccc(Br)cc23)-c2ccc(Cl)cc21 |  | 
110 | 102 | 112 | 5 | CCOC(=O)c1csc(NC(=O)c2csc(NC(=O)c3csc(C)n3)n2)n1 | 10.5 | 
 |  |  |  | CC1=CC(=O)c2ccccc2C1=O [MENADIONE] |  | Activity [5]: inactive; Activity [24]: 21%; Activity [6]: 70%; Activity [25]: inactive
98.5 | 99.7 | 95.2 |  | CCOC(=O)c1csc(NC(=O)c2csc(C)n2)n1 |  | growth inhibition (GI) [1]: inactive
102 | 96.4 | 111 | 13.7 | CCOC(=O)c1csc(NC(=O)c2csc(NC(=O)OC(C)(C)C)n2)n1 | 3.5 | 
82.8 | 98.1 | 102 | 9.6 | CCOC(=O)c1csc(NC(=O)c2csc(NC(C)=O)n2)n1 | 7.4 | 
83.6 | 102 | 103 |  | CC(=O)Nc1nc(C(=O)Nc2nc(C(=O)Nc3nc(C(=O)O)cs3)cs2)cs1 |  | Activity [26]: inactive; growth inhibition (GI) [1]: inactive
 |  |  |  | O[C@H](CS)[C@H](O)CS |  | Activity [24]: inactive
105 | 96.3 | 93.7 | 5.4 | CCOC(=O)c1csc(NC(=O)c2csc(NC(=O)c3csc(NC(C)=O)n3)n2)n1 | 29.1 | 
89.9 | 105 | 100 |  | CC(C)(C)OC(=O)Nc1nc(C(=O)Nc2nc(C(=O)O)cs2)cs1 |  | inhibition of growth at 5 µM [1]: 10.8%
 | 64.9 |  |  | O=c1[nH]c2cc3no[n+]([O-])c3cc2[nH]1 |  | 
